# Hep lipid drop: hepatic lipid droplet formation modulation. AID 1656. inhibition, % at 6.5 µM. AML12 mouse hepatocytes, oleate lipid droplets, BODIPY imaging. hit rate 0.4% among 240,000;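 active = lipid droplet intensity inhibited by at least 50%, with more than 500 cells counted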
#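 Material: mouse AML12 hepatocyte cell line, fixed after treatment; Timing: compound with oleate, overnight; Technique: high-content imaging of BODIPY-stained droplets and DAPI nuclei; Probe or stimulus: oleate, 100 µM final; Dosing: compound at 6.5 µM only.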
# HTR5A inv ctr: counter-screen for OPRM1-OPRD1 inverse agonists: human HTR5A inverse agonism. P47898. HTR5A cell line, luminescence. inhibition, % at 9.3 µM. hit rate 0.083% among 340,000. AID 504634; in the data active = inhibition mostly above about 23%, no sharp cut-off; inactive = mostly below about 18%;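 also: 0% = cells with DMSO and 100% = no-cell wells with DMSO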
# MOR-DOR ag-1: agonists of human mu-delta opioid receptor heterodimerization; P35372+P41143; cells, OPRM1-OPRD1 heterodimerization, luminescence; activation, % at 9.3 µM; hit rate 0.3% among 340,000; AID 504326;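 also: 0% = vehicle-treated cells and 100% = reference agonist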
# Target sequence (P35372 whole entry, looked up): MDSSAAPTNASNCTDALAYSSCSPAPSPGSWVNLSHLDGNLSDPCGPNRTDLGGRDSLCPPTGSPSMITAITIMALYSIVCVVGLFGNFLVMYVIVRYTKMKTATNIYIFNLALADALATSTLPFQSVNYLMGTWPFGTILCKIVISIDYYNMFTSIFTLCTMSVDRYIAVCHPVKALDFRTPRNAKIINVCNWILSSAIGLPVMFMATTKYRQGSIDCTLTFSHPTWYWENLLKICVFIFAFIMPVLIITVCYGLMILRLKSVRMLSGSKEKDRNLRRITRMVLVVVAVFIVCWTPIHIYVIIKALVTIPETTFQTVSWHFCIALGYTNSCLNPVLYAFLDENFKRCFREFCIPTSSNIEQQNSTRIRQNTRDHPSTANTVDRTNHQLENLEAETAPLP
# Target sequence (P41143 whole entry, looked up): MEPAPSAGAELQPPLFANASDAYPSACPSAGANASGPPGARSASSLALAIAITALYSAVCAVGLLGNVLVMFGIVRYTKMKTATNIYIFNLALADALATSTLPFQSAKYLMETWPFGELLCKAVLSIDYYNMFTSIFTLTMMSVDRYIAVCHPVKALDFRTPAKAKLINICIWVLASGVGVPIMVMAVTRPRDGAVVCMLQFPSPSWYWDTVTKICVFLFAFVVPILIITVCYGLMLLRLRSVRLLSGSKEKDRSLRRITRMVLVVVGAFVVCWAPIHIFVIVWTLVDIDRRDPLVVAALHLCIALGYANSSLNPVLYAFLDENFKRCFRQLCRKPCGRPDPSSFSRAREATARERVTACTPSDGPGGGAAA
# MOR-DOR inv ag: inverse agonist of human OPRM1-OPRD1 heterodimerization; inhibition, % at 9.3 µM; AID 504357; cell-based MOR-DOR heterodimer luminescence, inverse agonism; P35372+P41143; hit rate 0.21% among 340,000; in the data active = inhibition above about 22%, passing the limit was not always enough;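 also: 0% = cells with DMSO and 100% = wells without cells with DMSO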
# HTR5A ag ctr: activates human HTR5A in OPRM1-OPRD1 agonist counter-screen; P47898; HTR5A agonist assay, luminescence, cell-based; activation, % at 9.3 µM; hit rate 0.61% among 340,000; AID 504692; in the data active = activation mostly above about 9.5%, no sharp cut-off; inactive = mostly below about 7.6%;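 also: 0% = cells with vehicle only and 100% = reference agonist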
# MOR-DOR ag-2: opioid heterodimer agonism, HTR5A counter-screen. shares compounds with HTR5A ag ctr. U2OS counter-screen cells, complementation luminescence, 3 h. activation, % at 9.3 µM. hit rate 13% among 800. AID 504913
# HTR5A ag conf: confirmation of human HTR5A agonists; shares compounds with HTR5A ag ctr; HTR5A agonist cell assay, luminescence; hit rate 17% among 800; AID 504915; activation, % at 9.3 µM; in the data active = activation above about 17%;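 also: 0% = cells with vehicle only and 100% = full reference agonist response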
# The depositor's hits bear a star; nt = no result given. The list is not random: actives were taken first. Their share in the collection is about 1.4%. Rule as the data show it, unless noted: active = activation above about 18%; inactive = the rest.
SMILES,Hep lipid drop,HTR5A inv ctr,MOR-DOR ag-1,MOR-DOR inv ag,HTR5A ag ctr,MOR-DOR ag-2,HTR5A ag conf
CC(=O)c1ccc(N(CC(=O)NCC2CCCO2)C(=O)CCC(=O)Nc2cc(C)on2)cc1 (stereo not given),-17,-26,2,-11,14*,3,0
CCc1ccc(NC(=O)CCC(=O)N2CCSc3ccccc32)cc1,-6,7,4,-18,-3,nt,nt
CCOc1ccc(N2C(=O)CC(NCCc3c[nH]c4ccccc34)C2=O)cc1 (stereo not given),9,-162,-1,6,71*,17,2
Cc1ccc(N(C(=O)Cc2cccs2)C(C(=O)NC2CCCCC2)c2ccccn2)cc1C (stereo not given),-14,3,4,-19,15*,30*,19*
O=C(NCCc1c[nH]c2ccccc12)c1cc([N+](=O)[O-])cc([N+](=O)[O-])c1,7,-252,2,-13,65*,6,69*
CCOC(=O)N1C(=O)[C@@](CC)(c2ccccc2)N1C(=O)OCC,-6,5,-2,9,-1,nt,nt
O=C1NCCCC1C(=O)Nc1cccc(C(F)(F)F)c1 (stereo not given),nt,-52,-3,12,22*,2,1
O=C(CN1c2ccccc2Sc2ccccc21)N/N=C/c1ccc(Cl)cc1Cl,13,-15,0,3,4,nt,nt
O=C(C[C@H]1C/C=C\CCCC(=O)OC[C@H]2CCCN2C1=O)NCCO,nt,-6,-2,12,-5,nt,nt
CCc1ccc(-c2cc(C(=O)Nc3ccc(S(=O)(=O)NC(C)=O)cc3)c3ccccc3n2)cc1,nt,-51,-2,12,21*,10,-3
COc1ccc2[nH]cc(CCNC(=O)Cc3ccc(Cl)cc3)c2c1,nt,-61,-1,5,17*,2,37*
C=C(C)[C@@H]1CCC2(C(=O)O)CC[C@]3(C)[C@H](CC[C@@H]4[C@@]5(C)CCC(=O)C(C)(C)[C@@H]5CC[C@]43C)[C@@H]12 (stereo not given in full),8,-20,-5,21,5,nt,nt
CCn1c(NC(=O)c2cccc(Cn3cc(Cl)cn3)c2)nc2ccccc21,-22,-51,0,0,20*,6,12
COc1ccc(CC(=O)Nc2ccc(-c3noc(-c4ccccc4OC)n3)cc2)cc1,-24,-58,3,-18,23*,221*,-6
Nc1ccc(-c2n[nH]c(=O)c3ccccc23)cc1N,-12,-50,2,-9,21*,3,14
Cc1ccc(C(=O)NC(C)c2ccc(-n3ccnc3)cc2)o1 (stereo not given),nt,-10,-2,10,-1,nt,nt
Cc1nc(-c2ccc(C#N)cc2)cs1,2,-13,1,-4,15*,13,4
CS(=O)(=O)N(CC(=O)Nc1ccc2c(c1)OCCO2)Cc1ccc(Cl)cc1,0,21,-5,20,2,nt,nt
CC(C)(C)c1ccc(OCC(=O)N2CCN(c3ccccn3)CC2)cc1,nt,-37,0,1,15*,18,17*
C=CC[C@H](CC(=O)N(CCO)Cc1ccccc1)C(=O)N[C@@H](COC(=O)[C@@H](CC=C)CC(=O)OC(C)(C)C)Cc1c[nH]c2ccccc12,nt,-19,5,-31,6,nt,nt
Cc1cc(=O)[nH]c(N/N=C/c2c[nH]c3ccccc23)n1,-13,17,0,0,24*,3,46*
O=C(O)/C=C/c1cn(-c2ccccc2)nc1-c1ccc(-c2ccc([N+](=O)[O-])cc2)o1,8,-15,1,-3,5,nt,nt
O=C(COc1ccc(Cl)cc1)NCCSCc1cccc(Cl)c1,nt,11,-1,7,1,nt,nt
CCS(=O)(=O)N1CCC(C(=O)Oc2ccc(C(=O)OC)cc2)CC1,11,7,-1,4,-7,nt,nt
C(=N\Nc1nc2ccccc2[nH]1)/c1c[nH]c2ccccc12,15,-9,3,-19,3,nt,nt
COc1ccc(C2NN=C(c3c[nH]c4ccccc34)C2O)cc1 (stereo not given),nt,-16,4,-22,4,nt,nt
COc1ccc(-c2cc(-c3ccccc3)nc(SCC(=O)Nc3ncc(C)s3)c2C#N)cc1,26,7,-2,8,1,nt,nt
CCc1ccc2[nH]c(=O)c(CN(Cc3ccc4c(c3)OCO4)Cc3nnnn3C3CCCC3)cc2c1,-2,3,8,-48,19*,6,2
CC(C)C[C@H](NC(=O)N1CC(=O)Nc2ccccc21)C(=O)N[C@@H](Cc1c[nH]c2ccccc12)C(=O)O,nt,-1,-3,16,40*,0,-2

# Source: PubChem (several laboratories)
